In ChEMBL document CHEMBL1126252, “cis-bis(pyridine)platinum(II) organoamides with unexpected growth inhibition properties and antitumor activity” (1992):

Columns and labels:
P388 [1] = assay: Mean survival time of treated animals compared with those of control animals expressed as percentage. T/C was determined against murine leukemia P388 implanted mouse at the dose of 140 umol/kg; assay type: functional
Method in brief: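 BDF1 mice (six per group) inoculated ip with 10^6 P388 leukemia cells on day 0; Pt compounds given ip on days 1, 5 and 9 in 1% Tween-20/saline (1:9), five doses over a 16-fold range including the maximum tolerated dose. Untreated/vehicle negative controls; 5-fluorouracil (50 mg/kg) positive control. Animals observed 30–60 days; %T/C = mean survival time treated vs control.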

L1210 [2] = assay: Compound was evaluated in vitro for its inhibitory activity against L1210 leukemia cell line using Coulter counter assay; assay type: functional; conditions: Mus musculus
Method in brief: (§1)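 Log-phase murine L1210 or cisplatin-resistant L1210/DDP cells, drug in ethanol, ethanol/DMSO or DMF (final solvent ≤1.0%) with vehicle-only controls. Exposure was continuous for 48 h, or 2 h followed by 46 h growth. Cells were counted on a Coulter counter. ID50 (μM) was read from the percentage growth versus dose curve; single determinations, ranges, or mean ± range of 2–4.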

P388/DDP [3] = assay: Mean survival time of treated animals compared with those of control animals expressed as percentage T/C was determined against murine leukemia P388/DDP (cisplatin resistant) implanted mouse at the dose of 113 umol/kg; assay type: functional
Method in brief: (§2)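 Groups of six BDF1 mice were injected ip on day 0 with 10^6 P388, 5 × 10^6 P388/DDP or 10^5 L1210 cells. Pt compounds in 1% Tween-20/saline (1:9) were given ip on days 1, 5 and 9 at five doses spanning a 16-fold range. Controls were untreated or vehicle-only. Mice were observed 30–60 days; %T/C is treated versus control mean survival time.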

L1210 [4] = assay: Compound was evaluated in vitro for its inhibitory activity against L1210 leukemia cell line using […]; assay type: functional, cell-based; conditions: Mus musculus
Method in brief: (§3)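 L1210 or L1210/DDP cells were dosed as for counting (48 h continuous, or 2-h pulse then 46 h), with vehicle controls. Growth was read by mitochondrial reduction of tetrazolium (MTT), modified Mosmann method. ID50 (μM) was taken from the percentage growth versus dose curve; single determinations, ranges, or mean ± range of 2–4.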

HT-29 [5] = assay: Compound was evaluated in vitro for its inhibitory activity againstHT-29 and BE human colon carcinoma cell line using MTT assay; assay type: functional, cell-based
Method in brief: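 HT-29 and BE colon cells were pre-grown 12 h in EMEM with 1% glutamine and 15% FCS, then exposed to drug or vehicle for 2 days. Cells were released with pronase and growth was read by MTT tetrazolium reduction. ID50 (μM) was taken from the percentage growth versus dose curve.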

L1210 [6] = assay: Compound was evaluated in vitro for its inhibitory activity against L1210/DDP leukemia cell line using Coulter counter assay; assay type: functional, cell-based; conditions: Mus musculus; method in brief: as §1
L1210 [7] = assay: Compound was evaluated in vitro for its inhibitory activity against L1210/DDP leukemia cell line using MTT assay; assay type: functional, cell-based; conditions: Mus musculus; method in brief: as §3
HT-29 [8] = assay: Compound was evaluated in vitro for its inhibitory activity againstHT-29 and BE human colon carcinoma cell line using Coulter counter assay; assay type: functional, cell-based
Method in brief: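 HT-29 and BE human colon cells were grown 12 h in EMEM with 1% glutamine and 15% fetal calf serum. Drug or solvent was added (final solvent ≤1.0%) for a further 2 days. Cells were released with pronase and Coulter counted. ID50 (μM) was taken from the percentage growth versus dose curve, with vehicle controls.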

L1210 [9] = assay: Mean survival time of treated animals compared with those of control animals expressed as percentage T/C was determined against murine leukemia L1210 implanted mouse at the dose of 113 umol/kg; assay type: functional; method in brief: as §2
P388 [10] = assay: Mean survival time of treated animals compared with those of control animals was determined against murine leukemia P388 implanted mouse at the dose of 113 umol/kg; assay type: functional; method in brief: as §2
P388 [11] = assay: Mean survival time of treated animals compared with those of control animals expressed as percentage. T/C was determined against murine leukemia P388 implanted mouse at the dose of 20 umol/kg; assay type: functional; method in brief: as §2
P388/DDP [12] = assay: Mean survival time of treated animals compared with those of control animals expressed as percentage T/C was determined against murine leukemia P388/DDP (cisplatin resistant) implanted mouse at the dose of 20 umol/kg; assay type: functional; method in brief: as §2

Compound	T/C (P388 [1]) [%]	IC50 (L1210 [2]; read-out: ID50 (the source's name)) [µM]	T/C (P388/DDP [3]) [%]	ID50 (L1210 [4]) [µM]	ID50 (L1210 [2]) [µM]	ID50 (HT-29 [5]) [µM]	ID50 (L1210 [6]) [µM]	ID50 (L1210 [7]) [µM]	ID50 (HT-29 [8]) [µM]	T/C (L1210 [9]) [%]	T/C (P388 [10]) [%]	T/C (P388 [11]) [%]	T/C (P388/DDP [12]) [%]
Fc1cc(F)c(F)c(NCCNc2c(F)c(F)cc(F)c2F)c1F	108	37	–	–	–	–	–	–	–	–	–	–	–
1-[2-(1-pyridiniumyl)-1,3-di(2,3,5,6-tetrafluorophenyl)tetrahydro-1H-2-imidazolyl]pyridinium (platinumcomplex)	–	–	115	1.6	1.2	1.1	1	1.4	1	172	206	–	–
CISPLATIN	–	–	–	1.1	0.6	–	6.7	20.3	0.7	–	–	248	122
